High-throughput results as filed in PubChem BioAssay.
This is a sample that favours compounds with a hit; in the whole collection about 1.6% have one here.
PAD4 FP inh: inhibitors of human PAD4 | 330,000 tested, 0.41% active | inhibition, % at 6.36 µM | recombinant PAD4, RCA probe fluorescence polarization | Q9UM07 | AID 485272;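 active = percent inhibition above a cutoff equal to the mean of all tested compounds plus 3 SD, cut at about 15% in these data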;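 also: 0% = PAD4 with RCA probe and DMSO and 100% = probe without PAD4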
UCH37 DUB inh: blocks the human deubiquitinase UCH37 | Q9Y5K5 | purified proteasome/UCH37, Ub-AMC cleavage fluorescence | inhibition, % (no concentration beside the values) | 330,000 tested, 0.33% active;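 active = mean inhibition over replicate wells above about 20%, limit read from the data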;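 also: 0% = compound-free wells with enzyme and 100% = wells lacking proteasome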
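System: Proteasome-associated human UCH37 deubiquitinase; Input: 0.15 nM proteasome in added enzyme buffer; Also added: Ub-AMC substrate from 1 µM stock; Incubation: 30 min compound-proteasome preincubation then 25 min substrate reaction, room temperature; Detection: fluorescence, ex 355 nm, em 460 nm; Read-out: % inhibition of Ub-AMC cleavage fluorescence; Benchmarks: no-proteasome and no-compound wells.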
TDP2 absorb: blocks human TDP2 phosphodiesterase activity. O95551. recombinant TDP2, T5PNP hydrolysis, p-nitrophenol absorbance 415 nm. inhibition, % at 12.8 µM. 370,000 tested, 0.34% active. AID 720702;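 active = inhibition above the mean of all tested compounds plus 3 SD, set per campaign, cut at about 25% in these data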;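 also: 0% = DMSO with enzyme and 100% = buffer with substrate but no TDP2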
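Read-out basis: percent inhibition. System: recombinant human TDP2. Buffer or medium: Mg2+-containing Tris-HCl buffer, pH 7.5. Repeats: single replicate. Timing: reaction 2 h, 37 °C. Benchmarks: high control without enzyme, low control DMSO plus TDP2. Probe or stimulus: 5 mM T5PNP. Doses: 12.8 µM only. Measured by: epi absorbance of p-nitrophenol freed from T5PNP by hydrolysis.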
HKDC1 inhibitor: HKDC1 (human) hexokinase inhibition | Q2TB90 | recombinant HKDC1, G6PDH/diaphorase resazurin coupled fluorescence | inhibition, % at 20 µM | 340,000 tested, 0.16% active;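 active = inhibition above about 35% when tested at 20 µM, limit read from the data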;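 also: plate controls were DMSO wells with enzyme for no effect and DMSO wells lacking enzyme for full effect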
Target sequence (Q2TB90 whole entry, looked up): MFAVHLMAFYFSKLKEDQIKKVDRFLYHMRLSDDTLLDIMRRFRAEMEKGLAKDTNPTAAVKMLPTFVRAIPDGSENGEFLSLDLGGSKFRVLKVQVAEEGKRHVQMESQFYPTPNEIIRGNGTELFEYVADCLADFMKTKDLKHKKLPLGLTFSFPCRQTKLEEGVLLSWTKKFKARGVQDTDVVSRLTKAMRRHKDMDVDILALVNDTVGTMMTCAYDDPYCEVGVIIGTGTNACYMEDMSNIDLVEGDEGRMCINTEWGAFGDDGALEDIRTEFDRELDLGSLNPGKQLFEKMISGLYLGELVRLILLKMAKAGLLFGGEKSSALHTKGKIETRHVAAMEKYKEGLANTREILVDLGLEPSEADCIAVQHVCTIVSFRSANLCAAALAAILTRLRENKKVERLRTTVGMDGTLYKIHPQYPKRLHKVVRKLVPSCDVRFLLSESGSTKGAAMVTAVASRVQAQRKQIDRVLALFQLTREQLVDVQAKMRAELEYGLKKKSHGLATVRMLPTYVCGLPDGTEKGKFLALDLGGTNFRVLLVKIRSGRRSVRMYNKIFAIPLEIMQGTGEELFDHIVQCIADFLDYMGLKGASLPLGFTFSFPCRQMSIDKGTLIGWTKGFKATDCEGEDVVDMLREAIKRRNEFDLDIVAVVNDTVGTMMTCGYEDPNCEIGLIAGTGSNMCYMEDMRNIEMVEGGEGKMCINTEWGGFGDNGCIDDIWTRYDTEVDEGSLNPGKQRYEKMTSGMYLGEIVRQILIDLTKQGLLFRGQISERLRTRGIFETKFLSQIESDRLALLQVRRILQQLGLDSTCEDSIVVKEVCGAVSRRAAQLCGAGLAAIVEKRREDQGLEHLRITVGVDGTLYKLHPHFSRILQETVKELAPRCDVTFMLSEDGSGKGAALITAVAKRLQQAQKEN
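Assay system: in-house recombinant HK5 (HKDC1) enzyme. Input: HKDC1 at 5 µg/mL. Medium: Tris pH 8.0 buffer with MgCl2, Tween-20, BSA, BME. Dosing: single 20 µM dose. Schedule: 90 min reaction incubation at room temperature, dark. Signal: resazurin-to-resorufin fluorescence via G6PDH and diaphorase coupling, 525/613 nm. Controls: DMSO-enzyme wells negative, buffer-substituted wells positive.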
CTSL1 counter: counter-screen for PFM18AAP inhibitors: inhibitors of F. hepatica cathepsin L1 | recombinant F. hepatica cathepsin L1, Z-Leu-Arg-MCA fluorescence | inhibition, % at 5.96 µM | 300,000 tested, 0.49% active;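 active = inhibition above the mean of all tested compounds plus 3 SD, set per screening campaign, cut at about 17% in these data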;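 also: 0% = plate median of test compound wells and 100% = 1 µM Z-Phe-Ala-diazomethylketone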
GSTO1 inh: blocks human GSTO1 in RBBP9 counter-screen. inhibition, % at 5.96 µM. 300,000 tested, 1.1% active. recombinant GSTO1, activity-based probe fluorescence polarization. AID 1974. P78417;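 active = inhibition above the campaign mean inhibition plus 3 SD, cut at about 35% in these data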;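 also: 0% = GSTO1-1 with DMSO and 100% = wells lacking GSTO1-1 enzyme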
GSTO1 confirm: GSTO1 (human) inhibition, confirmation; shares compounds with GSTO1 inh; recombinant GSTO1, probe fluorescence polarization; inhibition, % at 5.96 µM; 2,400 tested, 54% active;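 active = inhibition above the primary screen's cutoff, its mean inhibition plus 3 SD, cut at about 35% in these data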;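 also: loss of polarization as inhibitors block binding of rhodamine sulfonate ester activity probe; 0% = GSTO1 with DMSO and 100% = wells lacking GSTO1 enzyme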
GSTO1 ABPP inh: inhibitors of recombinant human GSTO1 | inhibition, % at 1 µM | gel ABPP SE-Rh probe fluorescence | AID 463110 | shares compounds with GSTO1 inh | 130 tested, 30% active;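 active = inhibition of the enzyme GSTO1 above about 75%, limit read from the data; inactive = inhibition below that limit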
Active calls of the source: *; / = no result shown.

SMILES | PAD4 FP inh | UCH37 DUB inh | TDP2 absorb | HKDC1 inhibitor | CTSL1 counter | GSTO1 inh | GSTO1 confirm | others
COc1cc(OC)cc(-c2nc(-c3ccccc3OC)no2)c1 | 3 | 1 | 0 | -1 | -3 | 53* | 6
CC[n+]1ccc(C[n+]2ccccc2)c2ccccc21 | -8 | 2 | 10 | -7 | 10 | 49* | 7
O=C1c2ccccc2C(=O)C2OC12 (centres undefined) | 5 | / | / | / | 3 | 76* | 27
CN1CCN(C2=C(NS(=O)(=O)c3ccccc3)C(=O)c3ccccc3C2=O)CC1 | 1 | 12 | / | 14 | 10 | 46* | 10
COC(=O)c1ccc(-c2ccco2)n1Cc1ccccc1Cl | 2 | -3 | 5 | 3 | -2 | -3 | /
Oc1ccc(C=NNc2ccnc3cc(Cl)ccc23)cc1O | / | -14 | / | / | / | / | /
Oc1ccccc1NCC(O)Cn1ccc2ccccc21 (centres undefined) | -6 | 3 | 17 | 23 | -1 | 66* | 7
C#CC(=O)N(c1cccc(OC)c1)C(C(=O)NC1CCCC1)c1cccs1 (centres undefined) | 6 | 4 | -7 | 25 | 11 | 76* | 76*
O=[N+]([O-])c1cccc(N(CC2CO2)S(=O)(=O)c2ccccc2)c1 (centres undefined) | -2 | / | 7 | 2 | 3 | 101* | 98* | GSTO1 ABPP inh=50
COc1ccc(NC(=O)c2c(N)no[n+]2[O-])cc1 | 6 | 6 | -8 | -5 | 3 | 4 | /
COc1ccc(C=NNC(=O)c2[nH]c3ccc(Br)cc3c2-c2ccccc2)cc1 | / | -30 | / | / | / | / | /
O=C(/C(=N/N=C/c1ccc(O)c(O)c1O)c1ccccc1)c1ccccc1 | -2 | / | -11 | 16 | 1 | 50* | -4
COc1ccccc1-c1cc(C(=O)NN=Cc2ccc(C)s2)c2ccccc2n1 | / | 4 | / | / | / | / | /
NS(=O)(=O)c1ccc(CCNC(=O)c2ccc([N+](=O)[O-])s2)cc1 | -16 | 9 | 4 | -3 | 5 | 50* | 7
CC(C)(C)c1ccc(S(=O)(=O)/N=C2\C=C(NS(=O)(=O)c3ccccc3)C(=O)c3ccccc32)cc1 | 2 | / | 22 | 27 | -4 | 71* | 67*
Cc1ccc(NC(=S)NNC(=O)CSc2nnc(-c3ccc(Cl)cc3)n2C2CCCCC2)cc1 | 1 | 5 | -12 | -8 | 11 | -2 | /
CCCOc1ccc(C=NNC(=O)CN2CCCCC2)cc1OCC | / | 2 | / | / | / | / | /
COc1ccc(C=Nn2c(-c3n[nH]c4c3CCC4)n[nH]c2=S)cc1OC | / | 3 | / | / | / | / | /
O=[N+]([O-])c1cccc(S(=O)(=O)NN=Cc2ccc(O)cc2)c1 | / | 3 | / | / | / | / | /
Nc1nnnn1N=Cc1cccc(O)c1 | / | 1 | / | / | / | / | /
CCC(C)[C@H](NC(=O)N1CC(=O)Nc2ccccc21)C(=O)N[C@@H](Cc1c[nH]c2ccccc12)C(=O)O (some centres undefined) | 1 | 5 | -5 | -1 | 5 | 3 | /
CCOc1cccc(CNc2ccc(O)cc2)c1OCc1ccccc1Cl | 1 | 4 | 13 | 14 | -4 | 77* | 5
COc1ccc2nc(Nc3sc4c(c3C(N)=O)CCCC4)sc2c1 | -57 | -21 | -6 | 1 | 3 | 42* | 25
O=C1CCN2C=Nc3cccc4ccc1c2c34 | 13 | -66 | 23 | 21 | 1 | 40* | 9
Cc1cccc(N(C(=O)CNC(=O)c2ccco2)C(C(=O)NC2CCCCC2)c2cccnc2)c1 (centres undefined) | 2 | 0 | -7 | -3 | -3 | 4 | /
SMILES | PAD4 FP inh | UCH37 DUB inh | TDP2 absorb | HKDC1 inhibitor | CTSL1 counter | GSTO1 inh | GSTO1 confirm | others
CCn1cc(NC(=O)CCl)c(C)n1 | 0 | 0 | / | / | 5 | 72* | 81*
CCNc1nc(NCC)nc(N/N=C/c2ccc(N(C)C)cc2)n1 | 6 | / | 8 | -8 | 14 | 7 | /
Cc1ccc(C(=O)CSc2nnnn2C(C)C)c(C)c1 | -2 | 1 | 4 | -1 | -1 | 39* | 38*
CC(=O)c1c2c3c(cccc3n(C)c1=O)C(=O)c1ccccc1-2 | 12 | 3 | / | -4 | 0 | 9 | /
COC(=O)c1cc2n(n1)CCN(Cc1ccc(C)cc1)C2=O | 3 | 2 | 2 | -5 | -4 | 1 | /
Cc1ccc(NC(=O)c2ccc(CN3CCc4ccccc4C3)cc2)cc1 | -1 | 22* | -5 | -1 | -2 | 1 | /
COc1cccc2c(=O)c3cccc(N)c3[nH]c12 | -6 | -1 | 2 | 9 | -1 | 67* | 14
O=C(NN=Cc1cccnc1)c1cccc(NC(=O)c2ccccc2Cl)c1 | / | 3 | / | / | / | / | /
CC(=NNC(=O)C1CC1c1ccccc1)c1ccc(C)s1 (centres undefined) | / | -3 | / | / | / | / | /
CCOC(=O)c1c(CC(C)C)csc1NC(=O)CCl | 13 | 6 | -23 | 20 | 2 | 76* | 92*
CC(=O)N1CCN(CC(=O)Nc2ccccc2Sc2ccc(Cl)cc2)CC1 | 1 | 5 | 6 | 14 | 5 | 0 | /
COc1ccc(CC(=O)Nc2sc3c(c2C(N)=O)CCCC3)cc1 | -2 | 3 | -1 | 5 | 1 | 4 | /
COc1cc(NC(C)CCCNC(C)C)c2ncccc2c1OC (centres undefined) | / | / | 16 | 19 | / | / | /
O=S(=O)(c1ccc2ccccc2c1)N(CC1CO1)c1ccccc1 (centres undefined) | 3 | 5 | 13 | -3 | 1 | 70* | 92* | GSTO1 ABPP inh=26
O=c1oc2cc(O)ccc2c2oc3cc(O)ccc3c12 | -5 | -98 | 6 | 12 | 2 | 39* | 49*
Oc1ccc(/C=N/N=C(c2ccccc2)c2ccccc2)c(O)c1O | -1 | / | -4 | 19 | 0 | 54* | 3
O=C1CC(O)(C(F)F)Oc2ccc3ccccc3c21 (centres undefined) | 0 | -378 | 8 | 11 | 0 | 51* | 44*
CCOCCCNC1=C(Cl)C(=O)c2ccccc2C1=O | -13 | 24* | -2 | 16 | 3 | 65* | 25
Oc1ccc(-c2cn3ccccc3n2)cc1O | 0 | 0 | -3 | 3 | -1 | 43* | 4
COC(=O)CCC(=O)OC1(C)C(=O)C=C2C=C(C3CC3)N(CCc3ccccn3)C=C2C1=O (centres undefined) | 10 | 7 | 22 | 19 | 2 | 43* | 17
Nc1c(S(=O)(=O)O)cc(NC(=O)c2ccccc2)c2c1C(=O)c1ccccc1C2=O | 4 | 33* | / | 26 | 6 | 41* | 63*
COCCNC(=O)c1onc(CSc2ccc(C)c(C)c2)c1C(=O)O | 1 | 4 | 6 | 2 | 3 | 1 | /
O=C(NN=C1CC2CC=CC12)c1ccc(Br)cc1 (centres undefined) | / | 4 | / | / | / | / | /
